Yeast fitness data for 167 variants are collected here from the RNAGym collection of RNA variant scans (doi:10.1126/science.aae0568).

To fix the notation:
B1: tRNA (parent)
chain: GUUCCGUUGGCGUAAUGGUAACGCGUCUCCCUCCUAAGGAGAAGACUGCGGGUUCGAGUCCCGUACGGAACG

Fewer inactive variants are shown than the library holds.

Variants of B1 are the subject of this series. Description: yeast fitness relative to wild type (ratio to wild type); higher = fitter; tRNA-Arg(CCU), competitive growth, 37 C, YPD. The gist of the method:
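Genotype frequency changes were the basis for Darwinian fitness relative to wild type. The frequencies came from 100-nucleotide paired-end sequencing of gene amplicons from the start population and each end population of pooled yeast strains with tRNA-Arg(CCU) gene variants at the native locus. Competition ran in YPD at 37°C for 24 hours in six replicates, genotypes needed ≥ 100 starting reads, and estimates < 0.5 were set to 0.5.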
For A57U G67C, the yeast fitness was 0.817. For the variant G39U A70C, the yeast fitness turned out to be 0.811. With U7G A14G U35G A43G U59A, the yeast fitness is 0.669. As to C5U A14G A40G, the yeast fitness was 0.648.

As to C24G U54G C55G C62U, the yeast fitness was not above 0.5. For the variant C24A U28C, the yeast fitness was 0.568. As for G52A G56A A65U A70G, the yeast fitness was not above 0.5. Under C5U U8C G41C stands 0.542; under U16C U19A U47A C61A, 0.792. Consider A20G C31G A70G, for which the yeast fitness amounted to 0.715.

Take G18C A21G G23A A43C: the yeast fitness was not above 0.5. For the variant C4U A21C A57U, the yeast fitness was not above 0.5. In the case of C24A C33G, the yeast fitness is 0.705. As to U3C A15U U16C C34U A43G, the yeast fitness is not above 0.5. Next, U13C G41C A70C: 0.566; G25A A37C C61U: 0.572; G9C U19C G48A C49U: 0.634. Take G10C A21G: the yeast fitness amounted to 0.633. In the case of C49A C61G, the yeast fitness is 0.541. Next, G12C A40U G48C G63A: not above 0.5; A36C G44U: not above 0.5; A15U G56A: 0.727. Under C5G C11G A40G stands 0.556; under C11A C22A, 0.626; under C27U U59G, 0.823. Turning to G6C U7C C31G, the yeast fitness is not above 0.5. Next, U2A U3C C4U C61A G67C: 0.59. Consider U2C A20U U28A, for which the yeast fitness was not above 0.5.

For the variant C27U A65G G68A, the yeast fitness amounted to 0.563.

For A20U C31G C55G C60G C66U A70U, the yeast fitness is not above 0.5. Regarding C33A G38C C46A G58C, the yeast fitness is 0.698. With A14G C24U G48C C66A, the yeast fitness was not above 0.5.

For G10A, the yeast fitness worked out at 0.705. On to U26C U47A, for which the yeast fitness worked out at 0.721. A20U U35C G44C: the yeast fitness is 0.592. In the case of G12C A43G G63A, the yeast fitness was 0.556.

In the case of C4U C55U C66A, the yeast fitness was not above 0.5.

Regarding C4U G12C U54G, the yeast fitness is not above 0.5. For the variant G17A U54C U59C C61G, the yeast fitness is not above 0.5. For the variant C31G G44A U47A G51C C66U, the yeast fitness is not above 0.5.

With A37G G48A, the yeast fitness was found to be 0.768. U2C G48A C60U: the yeast fitness is not above 0.5. Under G9A C22U C30G C61U A70U stands not above 0.5. Next, A65C C66A: 0.808; C5G U32G: 0.776; G9A C30A G39A U47A G63C: not above 0.5. Consider A14U C30A A65C, for which the yeast fitness was not above 0.5.

For the variant C11A A70G, the yeast fitness came out at 0.774.

For G6C A43U, the yeast fitness came to 0.831.

Turning to C24G C34G A69U, the yeast fitness was not above 0.5. G52C U64G: the yeast fitness worked out at 0.614.

Take A14C U19A A20C: the yeast fitness is not above 0.5. Regarding C5A A65C G68C, the yeast fitness is not above 0.5. For U13C C29A, the yeast fitness stood at 0.618. Under U28C A36C G67C stands 0.539; under U8A A14U A42G, not above 0.5. Consider C4G C49G G56U U64C A65C A70C, for which the yeast fitness stood at 0.635.

For C49A A57C A69C, the yeast fitness is not above 0.5.

For U13G C61U A70G, the yeast fitness stood at 0.618. For the variant C5U C31U G41C A43C C60G, the yeast fitness is not above 0.5. With C4G C11G C49U C60U, the yeast fitness is not above 0.5. Regarding U8A U26A C29A A65C A70C, the yeast fitness is not above 0.5. On to C5A A14G A20U A37C C49A, for which the yeast fitness is not above 0.5.

As for U8A G52C, the yeast fitness is not above 0.5. Turning to C29A C62U, the yeast fitness worked out at 0.723.

For the variant U2G C4U C34G, the yeast fitness is not above 0.5.

As for U8C C11A, the yeast fitness came out at 0.698. Under C24G C27A stands 0.616; under A20C A21G A45C, 0.687. In the case of G10C C34U C60A G67A, the yeast fitness is not above 0.5. For the variant C22A G23A A37G U54G, the yeast fitness is not above 0.5. In the case of U19G U26A U28C, the yeast fitness is not above 0.5. U8A G39C A70C: the yeast fitness was determined as 0.751. With U3C G12A A21G C46G G50A, the yeast fitness was not above 0.5. In the case of U19C G38C G44C C46A A70G, the yeast fitness is 0.574. As for A36C G41A U53C A65U, the yeast fitness is not above 0.5.

Regarding U3G C31A G41A, the yeast fitness was not above 0.5. For G18C C22U G56C, the yeast fitness was 0.542. Under G9A C22U C30U stands 0.519; under C22U C29A G68A A69C, 0.55; under U8A G10C A20U G41U C62U G68C, 0.799. Next, U28A C34U G52A U59C C66U: not above 0.5. Next, C4U G9A G67A: 0.598; A45U C61U: 0.974. Regarding G10C C27U, the yeast fitness stood at 0.679.

As to C22A A45C U47C U54G, the yeast fitness was not above 0.5. Consider C5A C46G C49U, for which the yeast fitness amounted to 0.727. Turning to C33A C46G C60U, the yeast fitness was found to be 0.76. For the variant G10C C24G U28C A37G U47A, the yeast fitness was not above 0.5. As for A21U A37G G50C G56C, the yeast fitness was not above 0.5. Take U16C G25C U53A: the yeast fitness is not above 0.5. In the case of A20G U28G, the yeast fitness was 0.86. Regarding A36G A42C C49A, the yeast fitness is 0.548. With A15U C22G C31U C46G G63A, the yeast fitness is not above 0.5. Next, C4U G18A A21C A36U: not above 0.5. For A21U U54G, the yeast fitness is not above 0.5. As for A21U C49U U54A U64C, the yeast fitness is not above 0.5.

With C11U, the yeast fitness turned out to be 1.01.

As for U3A C24A G63A U64A, the yeast fitness is not above 0.5. As to C24U C55A G56A, the yeast fitness was found to be 0.555.

Regarding C5G G12C C24A C33G C49G A65G, the yeast fitness amounted to 0.573. Take G18A C46U: the yeast fitness was determined as 0.749. Next, G10C U28A: 0.59; C34A U47G C49G C60G: 0.571. On to U35C A42U, for which the yeast fitness was found to be 0.819. On to A21C C62U, for which the yeast fitness came to 0.798. U19G A70U: the yeast fitness was found to be 1.02.

For the variant U8C A40C C55G, the yeast fitness was not above 0.5. In the case of U7C C11U G39C A45U G67A, the yeast fitness was not above 0.5.

Take G63C A65U A70U: the yeast fitness stood at 0.558. As for G9C A14C G44C U47C A57C, the yeast fitness is not above 0.5. On to C11G C31G C55G C60A, for which the yeast fitness is not above 0.5.

For the variant A21C C61G, the yeast fitness was determined as 0.585. Consider U3C C34G C49A G50A, for which the yeast fitness is not above 0.5. As to A15U C29A, the yeast fitness worked out at 0.568. On to U2A U3A U7A A57G, for which the yeast fitness is not above 0.5. In the case of A15U C46A U59C, the yeast fitness is not above 0.5. As to U13A C30U A45C, the yeast fitness was determined as 0.611.

For the variant U19A C29G G48A C61A, the yeast fitness is 0.683.

Regarding C24U A36U C49G, the yeast fitness amounted to 0.544.

Take U3C G18C C31G C34G: the yeast fitness is not above 0.5.

For the variant U7C C46A, the yeast fitness is 0.798. U8C A70C: the yeast fitness came to 0.922.

For G6A A20G A21G C29G, the yeast fitness is not above 0.5. G17C A69U: the yeast fitness turned out to be 0.624. In the case of U2C G63A, the yeast fitness amounted to 0.799. Consider C34A C60G G68A, for which the yeast fitness was found to be 0.688.

Consider A43U U47A, for which the yeast fitness is 0.799. For C4G C24A A42U U47A C60G, the yeast fitness is 0.62. Next, U3A G12A: 0.826; U19G C31U U32A A45U A70U: not above 0.5; C22G C29G G44C G56A A57G: 0.515. Take U3G C11G A65U C66U: the yeast fitness was not above 0.5.

As to C24A C34U A40C, the yeast fitness is not above 0.5. Next, U7C U64C: 0.88. In the case of C5U U19C U26A C62A, the yeast fitness was not above 0.5. Under A20C C31A U59C stands 0.599. Take U47G U54C: the yeast fitness worked out at 0.504. With C4U C24A, the yeast fitness came out at 0.574.

In the case of A20C G25C A40C A43C C55A C61G C66G, the yeast fitness is not above 0.5.

Regarding G63A A65C, the yeast fitness stood at 0.942. In the case of A43G C55U, the yeast fitness turned out to be 0.711.

Regarding U47C G58U G63A A65U, the yeast fitness is not above 0.5. In the case of U3C C55A C60A, the yeast fitness was not above 0.5. On to U53C G58C, for which the yeast fitness was found to be 0.977. Regarding C22G A57G C61A, the yeast fitness was not above 0.5.

For the variant U2G G68C, the yeast fitness was found to be 0.705. Regarding G18C U28C, the yeast fitness was found to be 0.663. Take U3A C62U U64C: the yeast fitness was determined as 0.77.

Consider C4A C30G C49G, for which the yeast fitness was not above 0.5.

Take U16C G18A C24G A45U U59G G68C: the yeast fitness is 0.537. Next, U3A C22U G39A: not above 0.5; A43U A57C G58A: not above 0.5. Next, U2G G6A C31G C33U U59G C66U G68A: not above 0.5; U3C C22G C27A C49U: not above 0.5; A20G C24A C29G A37U G39A U47C: not above 0.5. In the case of C33A A57G, the yeast fitness was determined as 0.781. In the case of U7A C27G C34G U54A, the yeast fitness was not above 0.5. A15U U19A A20G G41A C60G A65G: the yeast fitness is not above 0.5.

Take U7A G23C C46G G51C U53A: the yeast fitness was not above 0.5. Turning to G17C A20C C49U G52A C61A C62G, the yeast fitness is not above 0.5. Under U7G C29U stands 0.775; under C5U U7G C30A A65C, 1.07. With C11U A14G A37C, the yeast fitness is 0.737. For the variant U2C C24U C29U C30A, the yeast fitness stood at 0.59. Under C22U C34U stands 0.665; under G41C C55A A70G, 0.551.
